Measurements published in ChEMBL document CHEMBL3616382, “Catechols and 3-hydroxypyridones as inhibitors of the DNA repair complex ERCC1-XPF” (Bioorg Med Chem Lett, 2015).

Key:
[1] = target: T1, DNA excision repair protein ERCC-1/DNA repair endonuclease XPF (Homo sapiens, UniProt P07992+Q92889); assay: Inhibition of ERCC1-XPF (unknown origin) by high-throughput fluorescence based in-vitro endonuclease assay; format: protein-complex assay
T1 sequence (P07992 whole entry): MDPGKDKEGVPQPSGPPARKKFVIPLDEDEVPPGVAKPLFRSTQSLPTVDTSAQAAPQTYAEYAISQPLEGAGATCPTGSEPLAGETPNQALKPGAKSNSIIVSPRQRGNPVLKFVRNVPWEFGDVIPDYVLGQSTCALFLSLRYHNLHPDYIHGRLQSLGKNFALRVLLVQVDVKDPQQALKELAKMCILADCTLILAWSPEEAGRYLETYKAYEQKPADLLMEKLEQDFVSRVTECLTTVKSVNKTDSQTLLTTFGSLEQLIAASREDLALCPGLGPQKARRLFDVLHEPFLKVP
T1 sequence (Q92889 whole entry): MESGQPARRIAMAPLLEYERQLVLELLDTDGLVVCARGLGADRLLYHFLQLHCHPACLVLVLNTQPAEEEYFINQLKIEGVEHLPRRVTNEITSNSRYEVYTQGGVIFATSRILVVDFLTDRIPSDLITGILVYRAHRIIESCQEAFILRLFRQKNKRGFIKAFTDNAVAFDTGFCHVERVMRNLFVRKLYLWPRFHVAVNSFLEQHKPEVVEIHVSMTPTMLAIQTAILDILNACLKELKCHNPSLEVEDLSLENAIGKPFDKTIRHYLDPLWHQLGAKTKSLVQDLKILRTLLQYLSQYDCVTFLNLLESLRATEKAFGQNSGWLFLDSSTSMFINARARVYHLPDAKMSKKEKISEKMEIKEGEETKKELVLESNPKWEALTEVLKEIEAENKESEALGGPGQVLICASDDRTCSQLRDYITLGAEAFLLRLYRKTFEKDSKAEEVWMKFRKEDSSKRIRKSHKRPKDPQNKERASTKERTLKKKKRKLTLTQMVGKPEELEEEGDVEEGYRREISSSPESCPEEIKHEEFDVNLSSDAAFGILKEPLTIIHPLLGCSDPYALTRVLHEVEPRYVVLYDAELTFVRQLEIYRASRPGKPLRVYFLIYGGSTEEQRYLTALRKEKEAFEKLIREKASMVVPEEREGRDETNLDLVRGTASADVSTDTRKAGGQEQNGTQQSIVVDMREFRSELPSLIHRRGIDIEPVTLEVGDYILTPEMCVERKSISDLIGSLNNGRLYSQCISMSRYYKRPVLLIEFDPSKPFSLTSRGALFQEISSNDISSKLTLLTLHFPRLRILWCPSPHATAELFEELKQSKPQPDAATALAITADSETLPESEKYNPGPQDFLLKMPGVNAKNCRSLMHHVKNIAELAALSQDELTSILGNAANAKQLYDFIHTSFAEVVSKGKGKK

Deoxyribonuclease-1 = target: T2, Deoxyribonuclease-1 (Homo sapiens, UniProt P24855); assay: Inhibition of DNAse1 (unknown origin)
T2 sequence (P24855 whole entry): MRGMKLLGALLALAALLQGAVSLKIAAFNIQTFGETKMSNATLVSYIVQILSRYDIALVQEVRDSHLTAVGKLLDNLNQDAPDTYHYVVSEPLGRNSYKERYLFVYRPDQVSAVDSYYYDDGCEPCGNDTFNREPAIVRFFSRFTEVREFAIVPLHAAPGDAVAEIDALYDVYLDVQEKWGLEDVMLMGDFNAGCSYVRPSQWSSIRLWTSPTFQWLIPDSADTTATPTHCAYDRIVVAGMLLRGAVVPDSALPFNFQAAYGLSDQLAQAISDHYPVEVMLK

Flap endonuclease 1 = Flap endonuclease 1 (Homo sapiens, UniProt P39748); assay: Inhibition of FEN1 (unknown origin)
[2] = Half life in human liver microsomes; format: ADME
[3] = Apparent permeability by PAMPA method; format: physicochemical
[4] = Half life in mouse liver microsomes; format: ADME
HepG2 = assay: Cytotoxicity against human HepG2 cells; format: cell-based
How it was run: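 Hep-G2 cells exposed to compound at concentrations up to 10 μM; toxicity assessed.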

[5] = target: T1, DNA excision repair protein ERCC-1/DNA repair endonuclease XPF; assay: Binding affinity to ERCC1-XPF (unknown origin) by SPR assay; format: protein-complex assay
[6] = Lipophilicity, log D of the compound; format: physicochemical; conditions: octanol/water
A-375 [7] = assay: Cytotoxicity against human A375 cells assessed as reduction in cell number at 4.89 uM incubated for 5 days; format: cell-based; conditions: a-375, 120 h, 4.96 µM, in the assay text read “4.96 uM” for “4.89 uM”
How it was run: (§1)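 A375 melanoma cells treated with compound alone over 0.6–10 μM for 5 days; cell count determined by high-content imaging. Data from 4 separate experiments, error bars SD.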

[8] = target: T3, DNA excision repair protein ERCC-1/DNA repair endonuclease XPF (Homo sapiens) (UniProt P07992+Q92889); conditions: A-375, 0.624 uM
[9] = target: T3, DNA excision repair protein ERCC-1/DNA repair endonuclease XPF (Homo sapiens); assay: Inhibition of ERCC1-XPF in human A375 cells assessed as induction of delay in DNA repair by measuring cumulative frequency of cells at 10 uM pre-incubated for 1 hr before 5 uM cisplatin exposure for 1 hr and measured after 6 hrs by […] based gammaH2AX foci assay (reference value: 45.43%); format: cell-based; design: scale not given: the % may be the effect or the level left; conditions: A-375
How it was run: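 A375 cells pretreated with compound (10 μM) for 1 h, then 5 μM cisplatin for 1 h to induce damage, with continued compound exposure for 6 h. γH2AX foci per cell quantified by immunofluorescence with specific antibody and high-content imaging; cumulative Gaussian fit of foci distribution. 2 representative experiments, triplicates each, error bars SEM.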

[10] = target: T3, DNA excision repair protein ERCC-1/DNA repair endonuclease XPF (Homo sapiens); conditions: A-375, 10 uM
[11] = target: T3, DNA excision repair protein ERCC-1/DNA repair endonuclease XPF (Homo sapiens); conditions: A-375, 4.96 uM
[12] = target: T3, DNA excision repair protein ERCC-1/DNA repair endonuclease XPF (Homo sapiens); conditions: A-375, 2.48 uM
[13] = target: T1, DNA excision repair protein ERCC-1/DNA repair endonuclease XPF; assay: Inhibition of ERCC1-XPF in human A375 cells assessed as reduction in direct nucleotide excision repair of UV-damaged pEGFP plasmid incubated for 234 hrs by recombinant GFP reporter assay; format: cell-based, A-375; conditions: in the assay text read “24 hrs” for “234 hrs”
How it was run: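 A375 cells co-transfected with UV-damaged or undamaged pEGFP plus pGL3 luciferase plasmid, treated with compound up to 60 μM for 24 h. GFP/luciferase ratio for damaged plasmid divided by that for undamaged, then normalized to no-compound controls to give % NER activity (DNA Repair Index); IC50 from plot against concentration.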

A-375 [14] = assay: Cytotoxicity against human A375 cells assessed as reduction in cell number at 10 uM incubated for 5 days; format: cell-based; conditions: a-375, 120 h; how it was run: as §1
[15] = target: T3, DNA excision repair protein ERCC-1/DNA repair endonuclease XPF (Homo sapiens); conditions: A-375, 1.28 uM

Flap endonuclease 1, sequence (P39748 whole entry): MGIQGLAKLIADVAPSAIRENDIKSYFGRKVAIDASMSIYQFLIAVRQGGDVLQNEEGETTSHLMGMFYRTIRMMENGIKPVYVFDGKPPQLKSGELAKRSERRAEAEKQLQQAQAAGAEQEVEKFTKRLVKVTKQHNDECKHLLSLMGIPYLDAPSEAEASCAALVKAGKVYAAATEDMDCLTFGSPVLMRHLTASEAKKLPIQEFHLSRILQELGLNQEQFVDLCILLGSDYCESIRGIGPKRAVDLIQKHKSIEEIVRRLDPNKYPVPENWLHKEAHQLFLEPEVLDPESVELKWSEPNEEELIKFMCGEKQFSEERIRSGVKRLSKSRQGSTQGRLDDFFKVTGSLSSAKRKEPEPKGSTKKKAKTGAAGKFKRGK

Row | Structure (SMILES) | IC50 [1] | IC50 (Deoxyribonuclease-1) | IC50 (Flap endonuclease 1) | other results
1 | CC(C)C(=O)NCc1ccc(O)c(O)c1 | 24 µM | – | – | –
2 | O=C(CC1CCCCC1)NCc1ccc(O)c(O)c1 | 1.4 µM | > 100 µM | > 100 µM | –
3 | O=C1N(Cc2ccc(Cl)cc2)CCN1Cc1ccc(O)c(O)c1 | 4.1 µM | > 100 µM | > 100 µM | –
4 | CN(Cc1ccc(O)c(O)c1)C(=O)Cc1ccc(Cl)cc1Cl | 0.8 µM | > 100 µM | > 100 µM | –
5 | O=C(Cc1cccnc1)NCc1ccc(O)c(O)c1 | 25.6 µM | – | – | –
6 | Cc1cccc(NCC(=O)N/N=C/c2cc(Br)c(O)c(O)c2Br)c1 | 33 µM | > 100 µM | > 100 µM | –
7 | O=C(CCc1ccccc1)NCc1ccc(O)c(O)c1 | 7.3 µM | > 100 µM | > 100 µM | –
8 | CC(C(=O)NCc1ccc(O)c(O)c1)c1ccccc1 (centres undefined) | 1.8 µM | – | > 100 µM | –
9 | O=C(Cc1ccc(Cl)cc1)NCc1ccc(O)c(O)c1 | 1 µM | > 100 µM | > 100 µM | –
10 | CC(=O)Nc1ccc(-c2c[nH]c(=O)c(O)c2)cc1 | 13.5 µM | > 100 µM | > 100 µM | –
11 | O=C(CNc1ccccc1)NCc1ccc(O)c(O)c1 | 0.9 µM | > 100 µM | > 100 µM | –
12 | O=C(Cc1ccc(Cl)cc1Cl)NCc1c[nH]c(=O)c(O)c1 | 100 µM | – | – | –
13 | Oc1ccc(-c2nc(Cc3ccc(Cl)cc3)no2)cc1O | 7.8 µM | > 100 µM | > 100 µM | –
14 | O=c1[nH]cc(-c2ccc(F)c(Cl)c2)cc1O | 13.1 µM | > 100 µM | > 100 µM | –
15 | O=C(NCc1ccc(O)c(O)c1)C1CCN(Cc2ccc(F)cc2)CC1 | 5.8 µM | > 100 µM | > 100 µM | –
16 | O=c1[nH]cc(-c2cccc(-n3cccn3)c2)cc1O | 5.2 µM | > 100 µM | > 100 µM | –
17 | O=C(Cc1ccc(Cl)cc1Cl)N1CCc2cc(O)c(O)cc2C1 | 1 µM | > 100 µM | > 100 µM | –
18 | CC(=O)N1CCN(CC(=O)NCc2ccc(O)c(O)c2)CC1 | > 100 µM | > 100 µM | – | –
19 | O=S(=O)(Cc1ccc(Cl)cc1Cl)NCc1ccc(O)c(O)c1 | 2.9 µM | > 100 µM | > 100 µM | –
20 | O=c1[nH]cc(-c2ccc(F)cc2)cc1O | 8.7 µM | > 100 µM | > 100 µM | half-life [2]: > 400 min; Papp [3]: 4.4 ×10⁻⁶ cm/s; half-life [4]: > 400 min; Activity (HepG2): > 10 µM; Kd [5]: 3.5 µM; logD [6]: 2
21 | O=c1[nH]ccc(-c2ccc(F)cc2)c1O | > 100 µM | – | – | –
22 | O=C(CNc1ccccc1)Nc1ccc(O)c(O)c1 | 1.6 µM | > 100 µM | > 100 µM | –

Row | Structure (SMILES) | IC50 [1] | IC50 (Deoxyribonuclease-1) | IC50 (Flap endonuclease 1) | other results
23 | O=C(CNc1ccccc1)N/N=C/c1ccc(O)c(O)c1 | 2 µM | > 100 µM | > 100 µM | –
24 | Oc1ccc(Cc2nc(-c3ccc(Cl)cc3)no2)cc1O | 12.2 µM | > 100 µM | > 100 µM | –
25 | COc1ccc(CC(=O)NCc2ccc(O)c(O)c2)cc1 | 2.6 µM | – | – | –
26 | O=c1[nH]cc(Br)cc1O | 24 µM | – | – | –
27 | O=C(Cc1ccc(Cl)cc1Cl)NCc1cc(O)c(O)cc1F | 1.1 µM | > 100 µM | > 100 µM | –
28 | O=C(CNc1ccccc1)NCCc1ccc(O)c(O)c1 | 15.2 µM | > 100 µM | > 100 µM | –
29 | N#Cc1cccc(CC(=O)NCc2ccc(O)c(O)c2)c1 | 4 µM | – | – | –
30 | O=C(NCc1ccc(O)c(O)c1)c1ccccc1 | 24.5 µM | > 100 µM | > 100 µM | –
31 | O=C(NCc1ccc(O)c(O)c1)C1(c2ccccc2)CCCCC1 | 1.6 µM | – | > 100 µM | –
32 | O=c1[nH]c(-c2ccc(F)cc2)ccc1O | 55.2 µM | – | – | –
33 | O=C(Cc1ccccc1)NCc1ccc(O)c(O)c1 | 13.3 µM | > 100 µM | > 100 µM | –
34 | O=C(NCc1ccc(O)c(O)c1)Nc1ccc(Cl)cc1 | 4.8 µM | > 100 µM | > 100 µM | –
35 | O=C(Cc1ccc(N2CCOCC2)cc1)NCc1ccc(O)c(O)c1 | 7.9 µM | > 100 µM | > 100 µM | –
36 | O=C(COc1ccccc1)NCc1ccc(O)c(O)c1 | 12.1 µM | > 100 µM | > 100 µM | –
37 | O=C(NCc1ccc(O)c(O)c1)C1CCCC1 | 24.6 µM | > 100 µM | > 100 µM | –
38 | Cn1cc(-c2ccc(F)cc2)cc(O)c1=O | > 100 µM | – | – | –
39 | O=C(Cc1ccccc1Cl)NCc1ccc(O)c(O)c1 | 0.8 µM | > 100 µM | > 100 µM | –
40 | O=C(Cc1ccc(O)c(O)c1)NCc1ccc(Cl)cc1Cl | 0.74 µM | > 100 µM | > 100 µM | –
41 | O=C(Cc1ccc(Cl)cc1Cl)NCc1ccc(O)c(O)c1 | 0.63 µM | > 100 µM | > 100 µM | Activity (A-375 [7]): Toxic; PF50 [8]: 1.08; Activity [9]: 50.2%; PF50 [10]: 2.03; half-life [2]: 28 min; PF50 [11]: 1.68; Papp [3]: 3.9 ×10⁻⁶ cm/s; PF50 [12]: 1.51; half-life [4]: 23 min; IC50 [13]: 15.6 µM; Activity (A-375 [14]): Toxic; Activity (HepG2): > 10 µM; PF50 [15]: 1.15; Kd [5]: 30 µM; logD [6]: 2.7
42 | O=C(Cc1ccc(Cl)cc1Cl)NCc1ccc(O)c(O)c1Cl | 1.6 µM | > 100 µM | > 100 µM | –
43 | Cn1ncc2ccc(-c3c[nH]c(=O)c(O)c3)cc21 | 14.6 µM | > 100 µM | > 100 µM | –
